In series [1] the test system is L5178Y. The series can be described thus: Induction frequency for L5178Y cells was evaluated at dose 0.005 mg/mL in dark condition (expt-II). It counts as functional, Mus musculus. An outline of the steps: (§1)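 L5178Y suspension cells (3 × 10^6/mL, 5% CO2, 37 °C, shaking) exposed 20 h without activating enzyme; light arm irradiated 6.5 min (Hg lamp, <340 nm filtered). Cells washed, grown 24 h more and kept at 3 × 10^5/mL. Viability from 200 cells in soft agar; TFT (0.1 mg/mL) resistant colonies from 10^6 cells in triplicate dishes, counted at 10 days.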

The nature of series [2]: Half-life was evaluated in water in the presence of light. It counts as ADME.
Series [3] relates to L5178Y. The series is described as follows: Mutation frequency for L5178Y cells was evaluated at dose 0.005 mg/mL in dark condition (expt-II). It counts as functional, Mus musculus. An outline of the steps: as §1
In series [4] the test system is L5178Y. The series is described as follows: Viability of L5178Y cells was evaluated at dose 0.005 mg/mL in dark condition (expt-II). It counts as functional, Mus musculus. Summed up: (§2)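 L5178Y cells were exposed for 20 h at 3 × 10^6 cells/mL. Light arms then received 6.5 min of Hg-lamp irradiation filtered to remove light below 340 nm. Cells were washed twice in Fischer's medium, grown a further 24 h and held at 3 × 10^5 cells/mL. For viability, 200 cells were plated in soft-agar cloning medium in triplicate dishes, and colonies were counted by an automated counter after 10 days.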

Series [5] deals with L5178Y. The series can be described thus: Mean value of mutation induction for L5178Y cells was evaluated at dose 0.005 mg/mL in light condition (expt-II). In kind it is functional, Mus musculus. Summed up:
as §1

Series [6] relates to L5178Y. The series is described as follows: Mutation frequency for L5178Y cells was evaluated at dose 0.005 mg/mL in light condition (expt-II). It counts as functional, Mus musculus. An outline of the steps:
as §1

In series [7] the test system is L5178Y. The series can be described thus: Mean value of mutation induction for L5178Y cells was evaluated at dose 0.005 mg/mL in dark condition (expt-II). It counts as functional, Mus musculus. Summed up: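 L5178Y cells in suspension culture, gassed with 5% CO2 in air, shaken at 150 rpm, 37 °C. Cells at 3 × 10^6/mL were dosed for 20 h, unirradiated and without activating enzyme, then washed twice in Fop and grown 24 h more. TFT-resistant mutants came from 10^6 cells plated in three dishes of cloning medium with 0.1 mg/mL TFT, colonies counted at 10 days; frequency expressed ×10^6.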

The test system of series [8] is L5178Y. The series is described as follows: Relative toxicity against mammalian L5178Y cells at dose 0.005 mg/mL in light condition (expt-II). It counts as functional, Mus musculus. An outline of the steps:
(§3)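 L5178Y mouse cells in suspension, 3 × 10^6 cells/mL, were exposed for 20 h at 37 °C in a shaker at 150 rpm under 5% CO2, without an activating enzyme. Light arms were irradiated for 6.5 min with a medium-pressure Hg lamp filtered to remove light below 340 nm; dark arms were not. Toxicity was taken as the Coulter-counted density of treated cells versus solvent control.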

Series [9] is described as follows: Ability to block cleavage of G/GNCC site in Restriction endonuclease Sau961 with the test compound/DNA ratio 1(no. of sites=15); - = no activation. An outline of the steps:
(§4)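 pBR322 plasmid mixed with drug at 0.015, 0.12 or 0.48 mM (drug:DNA 1:8, 1:1 or 4:1), equilibrated on ice 30 min in the dark in 5 mM potassium phosphate pH 5.5, then irradiated 1 h with a medium-pressure Hg lamp (<340 nm filtered); dark set kept as control. Digested overnight with 10× excess enzyme plus DTT; fragments resolved on 1.2% agarose in TBE.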

The subject of series [10] is L5178Y. The series is described as follows: Relative toxicity against mammalian L5178Y cells at dose 0.005 mg/mL in dark condition (expt-II). It counts as functional, Mus musculus. An outline of the steps:
as §3

The subject of series [11] is L5178Y. The series is described as follows: Viability of L5178Y cells was evaluated at dose 0.005 mg/mL in light condition (expt-II). In kind it is functional, Mus musculus. An outline of the steps: as §2
Series [12] concerns L5178Y. The series can be described thus: Induction frequency for L5178Y cells was evaluated at dose 0.005 mg/mL in light condition (expt-II). In kind it is functional, Mus musculus. An outline of the steps: as §1
Series [13] can be described thus: Half-life was evaluated in water in the absence of light. In kind it is ADME.
A short description of series [14]: Ability to block cleavage of G/GNCC site in Restriction endonuclease Sau961 with the test compound/DNA ratio 1:8(no. of sites=15); - = no activation. Summed up: as §4
For series [15], the system named is L5178Y. The series is described as follows: Relative mutation induction for L5178Y cells was evaluated at dose 0.005 mg/mL in dark condition (expt-II). In kind it is functional, Mus musculus. Summed up: as §1
In series [16] the test system is L5178Y. The series can be described thus: Relative mutation induction for L5178Y cells was evaluated at dose 0.005 mg/mL in light condition (expt-II). In kind it is functional, Mus musculus. An outline of the steps:
as §1

This note sets out measurements from ChEMBL document CHEMBL1124747, “Properties of the nucleic acid photoaffinity labeling agent 3-azidoamsacrine” (J Med Chem, 1990).

For the compound `COc1cc(NS(C)(=O)=O)ccc1Nc1c2ccccc2nc2ccccc12` [AMSACRINE], the Induced frequency amounted to 439 in the series with L5178Y [1] and 733 in the series on L5178Y [12]. The half-life (commonly the time needed for the level to fall by half in the phase considered) is 24 h in series [2] and > 336 h in series [13]. In addition, the Mutation frequency was 577 10e6 F with L5178Y [3] and 862 10e6 F in the series on L5178Y [6]. Further, the Viability in the series with L5178Y [4] is given as 20; in the series on L5178Y [11], 12.3. Further, the Mean value was found to be 53 in the series on L5178Y [5] and 57.7 in the series on L5178Y [7]. The Relative toxicity in the series with L5178Y [8] and in the series with L5178Y [10] was 62 each time. Besides, the inhibition result in series [9] and in series [14] was “no activation” throughout. Also, the Relative activity stood at 67 in the series with L5178Y [15] and 10 in the series on L5178Y [16].
